Experimental findings from ChEMBL document CHEMBL3632616, “Fluorination Patterning: A Study of Structural Motifs That Impact Physicochemical Properties of Relevance to Drug Discovery” (J Med Chem, 2015) are described below.

≈ marks a conversion by molar mass, not a printed value. A value given as a limit tells only on which side of the number the result lay.

The nature of series [1]: Intrinsic clearance in rat liver microsomes assessed per mg of protein. Format: ADME. Particulars: read-out: CLH. The procedure, abridged: (§1)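 Compound incubated with liver microsomes (human for line 2, rat for line 3) and its concentration followed at up to 8 successive time points. Intrinsic pseudo-first-order decay rate constant (Clint) taken from linear regression of those concentrations and normalised to microsomal protein. Upper and lower bounds are 95% confidence levels from the regression.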
(Liver microsomes are a subcellular fraction often used to study metabolism.)

A short description of series [2]: Lipophilicity, Log P of the compound. Type of series: physicochemical. Particulars: octanol/water.
Series [3] can be described thus: Intrinsic clearance in human liver microsomes assessed per mg of protein. Type of series: ADME. Conditions: read-out: CLH. The essentials: as §1
A short description of series [4]: Aqueous solubility of the compound at pH 6.5. Format: physicochemical.

As for `CC(F)(F)CCc1c[nH]c2ccccc12`, the microsomal CLint in series [1] came to 584 µL/min/mg; in series [3] it was 321 µL/min/mg. For the same compound, in series [2], the log partition coefficient (logP) was 3. In series [4], this compound registered a solubility of 115 µM (≈ 24.1 µg/mL).

Turning to `CCCc1c[nH]c2ccccc12`, the microsomal CLint in series [1] was 182 µL/min/mg; in series [3] it was 513 µL/min/mg. This compound gave a log partition coefficient (logP) in series [2] of 3.3. In addition, in series [4], the solubility amounted to 200 µM (≈ 31.8 µg/mL).

`FCCCc1c[nH]c2ccccc12` showed a log partition coefficient (logP) in series [2] of 2.8.

With `FC(F)CCc1c[nH]c2ccccc12`, the values for the microsomal CLint in series [1] and in series [3] were 294 µL/min/mg and 372 µL/min/mg, respectively. This compound yielded a logP in series [2] of 2.9.

Take `FC(F)(F)CCc1c[nH]c2ccccc12`: the microsomal CLint in series [1] came out at 290 µL/min/mg; in series [3] it was 410 µL/min/mg. The logP in series [2] is 3.1. In series [4], this compound displayed a solubility of 30 µM (≈ 6.4 µg/mL).

For the compound `FCC(F)Cc1c[nH]c2ccccc12` (stereo unspecified), the microsomal CLint in series [1] worked out at 142 µL/min/mg; in series [3], 212 µL/min/mg. Further, in series [2], the logP was found to be 2.5. In addition, the solubility in series [4] was > 1720 µM.

Take `CC(F)(F)Cc1c[nH]c2ccccc12`: the microsomal CLint in series [1] worked out at 226 µL/min/mg; in series [3], 508 µL/min/mg. In addition, the logP in series [2] was determined as 2.8. Besides, the solubility in series [4] was found to be 820 µM (≈ 160 µg/mL).

With `CCC(F)(F)Cc1c[nH]c2ccccc12`, the microsomal CLint in series [1] was determined as 644 µL/min/mg; in series [3], 271 µL/min/mg. In series [2], this compound gave a logP of 3.1. The same compound registered a solubility in series [4] of 182 µM (≈ 38.1 µg/mL).

On to `FCC(F)CCc1c[nH]c2ccccc12` (stereo unspecified), for which the results for the microsomal CLint in series [1] and in series [3] were 492 µL/min/mg and 245 µL/min/mg, respectively. In series [2], this compound showed a logP of 2.8. The compound also returned a solubility in series [4] of 277 µM (≈ 58 µg/mL).

Consider `C[C@@H](F)[C@H](F)Cc1c[nH]c2ccccc12` (racemic), for which the logP in series [2] is 2.8.

As to `C[C@H](F)[C@H](F)Cc1c[nH]c2ccccc12` (racemic), the logP in series [2] turned out to be 2.8.

Compound `FC[C@@H](F)[C@H](F)Cc1c[nH]c2ccccc12` (racemic) displayed a logP in series [2] of 2.7.

In turn, `FC[C@H](F)[C@H](F)Cc1c[nH]c2ccccc12` (racemic) displayed a log partition coefficient (logP) in series [2] of 2.7.

By logP is commonly meant a log measure of how a compound divides between an organic and an aqueous phase. Read a low logP as a more hydrophilic compound. Usually solubility stands for the concentration that dissolves in the medium under given conditions. Low values mean little dissolved substance, high ones much dissolved substance.
